# FN deposit inh – inhibitors of fibronectin matrix deposition, primary screen, AH1F cells, Alexa488-fibronectin fluorescence, plate reader; AH1F fibroblasts, overnight; inhibition, % at 12.6 µM; hit rate 0.086% among 350,000; AID 743247, 2014;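 active = mean inhibition across replicates of 30% or more, regardless of how many single replicates reach that level; inconclusive = mean under 30% yet at least half of replicates reach 30%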;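 also: positive control wells lacked labelled fibronectin entirely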
#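 Material: AH1F fibroblasts assembling fluorescent fibronectin matrix; amount: 10000 AH1F cells/well; medium: DMEM, 2% serum; reagent: Alexa488-fibronectin, 24 nM final in well; dosing: single compound dose, delivered by pin transfer; incubation: 1 h adhesion, overnight exposure; detection: fluorescence after three HBSS washes, excitation 485 nm, emission 525 nm; measure: fibronectin deposition inhibition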
# SIRT5 block – SIRT5 desuccinylase inhibitors, primary screen, biochemical, fluorescence imaging, single point, set 5; inhibition, % at 15 µM; AID 652115, 2013; Purified SirT5, succinyl-peptide AMC, trypsin-coupled fluorescence; hit rate 1.1% among 330,000; NAD-dependent protein deacylase sirtuin-5, mitochondrial (Homo sapiens), Q9NXA8; in the data active = inhibition above about 15%; inconclusive = no clear call, values can overlap the other calls
# E-selectin induc – E-selectin induction in HUVECs, primary screen, imaging, HUVEC, immunofluorescence imaging, single point; activation, % at 7.58 µM; normalized: neutral wells 0, TNF-alpha wells 100; P16581; hit rate 0.37% among 260,000; AID 686992, 2013;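 active = mean E-selectin-positive cell signal at least 10% of the positive control, reached in at least 60% of replicates, without over 20% cell loss; inconclusive = no rule given, readout overlaps actives, possibly toxicity-flagged; inactive = the rest, including those meeting only one limit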
# Target sequence (P16581 whole entry, looked up): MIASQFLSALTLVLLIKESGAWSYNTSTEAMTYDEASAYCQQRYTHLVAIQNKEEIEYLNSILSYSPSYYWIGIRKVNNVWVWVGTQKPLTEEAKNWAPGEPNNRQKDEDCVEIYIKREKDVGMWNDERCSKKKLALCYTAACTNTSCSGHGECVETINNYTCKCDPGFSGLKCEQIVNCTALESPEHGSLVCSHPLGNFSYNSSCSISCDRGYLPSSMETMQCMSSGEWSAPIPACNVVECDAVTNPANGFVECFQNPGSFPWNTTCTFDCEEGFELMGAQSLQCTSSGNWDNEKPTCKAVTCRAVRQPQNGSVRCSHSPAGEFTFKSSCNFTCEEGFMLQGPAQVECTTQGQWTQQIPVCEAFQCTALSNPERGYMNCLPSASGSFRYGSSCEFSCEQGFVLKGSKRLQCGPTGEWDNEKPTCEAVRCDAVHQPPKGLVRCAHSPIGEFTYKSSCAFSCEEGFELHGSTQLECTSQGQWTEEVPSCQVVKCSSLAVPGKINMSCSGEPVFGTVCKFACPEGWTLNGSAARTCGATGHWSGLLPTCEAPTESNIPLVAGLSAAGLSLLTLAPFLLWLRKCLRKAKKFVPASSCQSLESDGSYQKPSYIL
#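 Read-out: % PE-positive cells | Test system: HUVEC | Doses: One compound dose added by pin transfer | Buffer or medium: EGM-2 over gelatin coat | Signal: Immunofluorescence imaging | Benchmarks: TNF-alpha, DMSO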
# Ecoli rRNA inh – reduced GFP signal of wild-type E. coli, primary screen, bacterial rRNA inhibitor project, GFP/RFP fluorescence, OD600, single point; E. coli WT GFP vs humanized-ribosome RFP mutants, 24 h; active compounds read low; DMSO median 0, no signal -100; GFP signal change (wild-type ribosome), % (no concentration beside the values); hit rate 1.6% among 350,000; AID 720706, 2013;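 active = significant combined selectivity score with lowered wild-type GFP, culture density cut under 30%, mutant RFP and density less affected; inactive = any of these conditions unmet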
# FGF22 binding – binders of human FGF22 protein, primary screen, FGF22 synaptogenesis inhibitor project, biophysical, thermal shift, single point | Fibroblast growth factor 22 (Homo sapiens), Q9HCT0 | recombinant FGF22 thermal shift, SYPRO orange fluorescence; percent of sucrose octasulfate shift, DMSO zero | activity (Tm shift, normalised), % at 9.99 µM | hit rate 1.5% among 340,000 | AID 651658, 2012;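 active = mean Tm shift, scaled 0 neutral to 100 positive control, at about 1.3% or above, every replicate too, limit read from the data; inconclusive = no clear call, values can overlap the other calls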
# Statin myotox sup – suppressors of statin myotoxicity in C2C12 myotubes, primary screen, cell-based, single point, plate reader; C2C12 myotubes + simvastatin, ATP luminescence, 48 h; scaled: DMSO 0, geranylgeraniol control 100; AID 602340, 2012; hit rate 0.78% among 330,000; rescue of ATP level, % at 7.49 µM;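 active = mean ATP rescue above about 67%, or every replicate alone reaching that limit, limit read from the data, passing the limit was not always enough; inconclusive = no clear call, values can overlap the other calls; inactive = mean under the limit and some replicate under it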;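 also: myotubes were challenged with 10 µM simvastatin during compound exposure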
# AID977621 – growth inhibition of wild-type GFP E. coli, dose response, H69 mutant RFP, cherry-pick; shares compounds with Ecoli rRNA inh; E. coli wild-type GFP strain growth, fluorescence, 24 h; activity change, negative = inhibition at 50 µM; 1,900 tested, under 10 active;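 active = Wild-type ribosome reporter drop at least double the humanized mutant ribosome reporter drop, growth loss under a set limit; inconclusive = no clear call, values can overlap the other calls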;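 also: wild-type GFP and H69 mutant RFP strains grown together 50/50 in each well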
# AID977628 – E. coli growth inhibition, wild-type GFP versus h24 humanized RFP strain, dose response, h24 mutant RFP vs wild-type GFP, cherry-pick. shares compounds with Ecoli rRNA inh. E. coli WT GFP strain growth, fluorescence, 24 h. activity change, negative = inhibition at 50 µM. 1,900 tested, under 10 active;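 active = compound lowering the normal-ribosome reporter at least twice as much as the humanized-ribosome reporter, growth loss under a set limit; inconclusive = no clear call, values can overlap the other calls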;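 also: wild-type GFP and h24 humanized RFP strains co-cultured 1 to 1 per well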
# Active calls of the source: *; ? = inconclusive; . = no result given; ! = not active in a repeat. An excerpt weighted towards active compounds, which were near 4% of everything screened.
SMILES,FN deposit inh,SIRT5 block,E-selectin induc,Ecoli rRNA inh,FGF22 binding,Statin myotox sup,AID977621,AID977628
Cn1c(=O)c2c(ncn2CC(O)CNc2ccc(F)cc2)n(C)c1=O (stereo not given),-0.3,-6.5,5.6,-27.3*,0.6,.,-10.4,-5.42
Cc1ccc(S(=O)(=O)N(C)C[C@H]2Oc3ccc(NC(=O)CCCCCC(=O)Nc4ccccc4N)cc3CC(=O)N([C@H](C)CO)C[C@@H]2C)cc1,.,-4.7,0.1,-2.0,-0.3,-23.2,.,.
CN(C)CCCNC(=O)C[C@H]1CC[C@@H]2[C@H](COC[C@@H](O)CN2CC2CCCC2)O1,5.5,6.6,0.1,3.0,-0.3,4.2,.,.
CCN(C(=O)COC(=O)CCc1ccccc1)c1ccccc1,12.6,1.2,.,-33.7*,0.0,0.1,.,-7.65
CC(C)CC1NC(=O)N(CC(=O)Nc2ccccc2-c2ccccc2)C1=O (stereo not given),.,7.3,.,-8.2,0.1,.,.,.
Cc1noc(NS(=O)(=O)c2ccc(NC(=O)c3cc(-c4ccccc4Cl)nc4ccccc34)cc2)c1C,9.3,7.1,-1.5,-23.9*,.,.,-15.5,.
COc1ccccc1NC(=O)N1CC(=O)N2[C@H](CO)[C@H](c3ccc(C#CCC(C)C)cc3)[C@@H]2C1,.,.,.,-6.5,.,.,.,.
CCC(=O)Nc1ccc2c(c1)OC[C@@H](C)N(C(=O)C1CC1)C[C@H](C)[C@H](OC)CN(C)C2=O,-2.2,-2.0,-0.1,-2.3,.,.,.,.
O=C(C[C@@H]1CC[C@H]2[C@@H](COC[C@@H](O)CN2Cc2cc(F)cc(F)c2)O1)NC1CCC1,-10.0,-2.5,-0.1,1.1,.,7.0,.,.
O=C(Nc1cc(S(=O)(=O)N2CCOCC2)ccc1N1CCOCC1)c1ccc([N+](=O)[O-])s1,-6.2,7.1,.,-18.0*,0.2,2.3,?,-1.88
CC1(C)CC(=O)c2cnc(N3CCc4ccccc43)nc2C1,-15.7,-3.1,3.8,-34.2*,0.0,.,-2.73,.
O=C(CSc1nc2ccccc2n1Cc1ccc(Cl)cc1)N/N=C/c1ccccc1C(=O)O,-6.2,-2.8,.,-0.2,0.3,.,.,.
C/C=C/c1ccc2c(c1)O[C@@H](CN(C)C)[C@@H](C)CN([C@@H](C)CO)S2(=O)=O,-6.6,-5.0,0.6,0.5,0.2,3.6,.,.
CC(=O)NCCOc1nc(N2CCCCC2)nc(N2CCCCC2)n1,-5.7,-2.5,3.6,-25.2*,0.2,13.1,-6.6,-10.4
CCN(CC)CCCN(C(=O)c1ccco1)c1nc(-c2ccc(C)cc2)cs1,2.3,-0.3,1.3,-34.3*,-0.1,-20.7,?,?
C[C@H]1CN([C@@H](C)CO)S(=O)(=O)c2ccc(C3=CCCCC3)cc2O[C@H]1CN(C)CC1CC1,.,.,-0.1,.,.,-42.6,.,.
CCC(=O)Nc1nc2c(OC)ccc(OC)c2s1,0.6,-4.5,0.2,-20.6*,0.0,15.4,-10.1,.
O=C(Nc1ccccc1N1CCOCC1)C1CCCCN1S(=O)(=O)c1ccccc1 (stereo not given),-5.0,.,3.0,-31.0*,0.1,.,-11.2,-17.4
COc1cccc(NC(=O)c2ccc(-c3ccc([N+](=O)[O-])cc3)o2)c1,.,-0.8,.,-28.2*,0.3,.,-22.9,.
CC(C)Cc1nnc(NC(=O)c2ccc3c(=O)n4c(nc3c2)CCC4)s1,-11.7,2.2,.,-21.1*,-0.1,2.1,-10.6,-9.88
CCOC(=O)c1cc(C)nc(N2CCCCC2)c1C#N,0.5,-5.8,-0.1,-20.6*,0.1,.,1.26,.
CN(c1ccccc1)S(=O)(=O)c1cccc(NC(=O)CCNC(=O)c2ccc([N+](=O)[O-])cc2)c1,-2.9,-1.1,-0.1,-16.7*,0.1,-16.2,-4.66,?
CC(C)(C)S(=O)(=O)Cc1nc(-c2ccc(Cl)c(Cl)c2)cs1,2.4,-2.2,-0.2,-15.2*,0.1,.,-1.04,-2.62
CC(=O)c1ccc(-n2c(C)ccc2-c2ccccc2)cc1,-5.3,.,.,.,.,47.4,.,.
COC(=O)CC#C[C@H](C)[C@@H](NS(=O)(=O)c1ccc([N+](=O)[O-])cc1)C(C)(C)C,15.7,.,-0.1,-13.5*,41.7,.,?,?
SMILES,FN deposit inh,SIRT5 block,E-selectin induc,Ecoli rRNA inh,FGF22 binding,Statin myotox sup,AID977621,AID977628
O=S1(=O)N[C@H](Cc2ccccc2)COc2cc(N3CCSCC3)ccc21,1.4,-1.3,-0.3,-16.5*,-0.1,.,-0.847,-10.2
Cc1ccc(N(C)S(=O)(=O)c2ccc(C)cc2)cc1,3.8,.,.,.,.,2.3,.,.
CCCCN(C)C(=O)c1nc2ccccn2c1CN1CCN(C/C=C/c2ccccc2)CC1,0.2,-1.8,0.2,9.3,0.5,.,.,.
O=C(NCCCN1CCOCC1)c1sc2cc([N+](=O)[O-])ccc2c1Cl,.,.,.,.,.,-0.3,.,-8.63
c1ccc(CSCc2ccccc2)cc1,.,1.4,.,-25.2*,0.0,-2.2,4.93,0.759
COc1ccc(C#Cc2ccc3c(c2)[C@@H]2[C@@H](CCN2Cc2nccs2)[C@@H](CO)N3)cc1,-15.1,.,0.2,-21.9*,.,-3.8,.,?
CNc1ccccc1C(C)(C)c1cc(-c2cccc([N+](=O)[O-])c2)no1,.,-5.5,.,-6.8,0.0,9.1,.,.
COc1ccc(Br)c(-c2nc(CS(=O)(=O)c3ccc(F)cc3)no2)c1,-2.4,2.9,.,-26.6*,-0.1,.,.,-7.55
COc1ccc(N2CCN(c3ncnc4scc(-c5ccc(C)cc5)c34)CC2)cc1,-5.2,-4.5,0.3,2.2,-0.2,-13.7,.,.
CN1C(=O)c2cc(NC(=O)C3CCCCC3)ccc2OC[C@@H]2O[C@H](CC(=O)NCCc3ccncc3)CC[C@H]21,-12.9,-0.3,0.0,-0.5,0.0,10.3,.,.

# Screens from PubChem.
